Experimental data published in ChEMBL document CHEMBL2424618, “Design, synthesis and ex vivo evaluation of colon-specific azo based prodrugs of anticancer agents” (Bioorg Med Chem Lett, 2013).

Assays:
[1] = Cytotoxicity against human COLO320DM cells after 48 hrs by MTT assay; type: functional, cell-based; conditions: COLO 320DM
Summary of the method: (§1)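 MTT colorimetric microculture assay in human colorectal cells, 5 × 10⁵ per well. After 48 h, cells incubated at 37 °C in 0.1% DMSO with compound. Sample removed, cells washed with PBS pH 7.4, MTT added. After 4 h, […] added and absorbance read at 595 nm. Triplicates; IC50 given as mean SD, p < 0.05 significant.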

COLO 205 = assay: Cytotoxicity against human COLO205 cells after 48 hrs by MTT assay; type: functional, cell-based; conditions: COLO 205, 48 h; summary of the method: as §1
HT-29 = assay: Cytotoxicity against human HT-29 cells after 48 hrs by MTT assay; type: functional, cell-based; conditions: HT-29, 48 h; summary of the method: as §1
[2] = Prodrug activation in rat cecum content in presence of azoreductase; type: tissue-based, Caecum
Summary of the method: (§2)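 Cecal content, small-intestine content, SI mucosa or LI mucosa taken from Wistar rats and suspended in cold PBS pH 7.4 as 10% (w/v) slurry. Cecal content bubbled with nitrogen. Other tissues homogenized and centrifuged to 2% w/w. All stored at −20 °C. Prodrug incubated with each preparation, azo-bond cleavage followed by UV, and % drug release determined.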

[3] = Prodrug activation in rat large intestine mucosa in presence of azoreductase; type: tissue-based; summary of the method: as §2
[4] = Chemical stability of the compound in 0.1 N HCl solution at pH 1.2; type: physicochemical; conditions: buffer
Summary of the method: (§3)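 Prodrug held in acidic buffer (pH 1.2, 0.1 N HCl) or basic buffer (pH 7.4) at 37 °C. Aliquots withdrawn at time intervals and remaining prodrug read by UV spectrophotometry at compound-specific wavelengths (306/256, 274/284 or 280/260 nm for acid/pH 7.4). Release reported as % after 24 h; mean SD, n = 6.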

[5] = Chemical stability of the compound in phosphate buffer at pH 7.4; type: physicochemical; summary of the method: as §3
[6] = Prodrug activation in rat small intestine content in presence of azoreductase; type: tissue-based; summary of the method: as §2
[7] = Prodrug activation in rat small intestine mucosa in presence of azoreductase; type: tissue-based; summary of the method: as §2
[8] = Prodrug activation in rat fecal material after 24 hrs; type: ADME, tissue-based, Feces
Summary of the method: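 About 1 g fresh rat feces per tube with prodrug in phosphate buffer pH 7.4, diluted with 5 ml buffer to 50 µg/ml, incubated at 37 °C. Aliquots taken over time and read by double-beam UV spectrophotometry at compound-specific wavelengths. Cumulative % release at 24 h; mean SD, n = 6.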

Drug metabolism [2] | Drug metabolism [3] | Stability [4] | Stability [5] | Drug metabolism [6] | Drug metabolism [7] | Drug metabolism [8] | SMILES | IC50 [1] | IC50 (COLO 205) | IC50 (HT-29)
 |  |  |  |  |  |  | CN(Cc1cnc2nc(N)nc(N)c2n1)c1ccc(C(=O)N[C@@H](CCC(=O)O)C(=O)O)cc1 [METHOTREXATE] | 5.25 µM | 3.27 µM | 3.45 µM
70% | 5% | Stable | Stable | 5% | 5% | 64% | COC(=O)CC[C@H](NC(=O)c1ccc(N(C)Cc2cnc3nc(/N=N/c4ccc(O)cc4)nc(/N=N/c4ccc(O)cc4)c3n2)cc1)C(=O)OC | 5.74 µM | 4.13 µM | 3.92 µM
70% | 5% | Stable | Stable | 5% | 5% | 71% | O=c1nc(/N=N/c2ccc(O)cc2)ccn1[C@@H]1O[C@H](CO)[C@@H](O)C1(F)F | 3.72 µM | 3.31 µM | 2.61 µM
 |  |  |  |  |  |  | Nc1ccn([C@@H]2O[C@H](CO)[C@@H](O)C2(F)F)c(=O)n1 [GEMCITABINE] | 3.92 µM | 3.24 µM | 1.95 µM
